In brackets after ≈: the same amount, converted by molar mass. Activity calls are given as the source filed them. The calls are words filed in the database; no cut-off is given here.

This note sets out measurements from ChEMBL document CHEMBL3351356, “Development of a novel class of mitochondrial ubiquinol-cytochrome c reductase binding protein (UQCRB) modulators as promising antiangiogenic leads” (J Med Chem, 2014).

The target in data set [1] is T1, Cytochrome b-c1 complex subunit 7 (Homo sapiens, UniProt P14927).
T1 sequence (P14927 whole entry): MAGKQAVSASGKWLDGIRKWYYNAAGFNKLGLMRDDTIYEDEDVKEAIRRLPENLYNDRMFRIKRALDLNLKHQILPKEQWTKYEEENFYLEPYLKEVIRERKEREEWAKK
Kind of data set: Modulation of UQCRB in human HepG2 cells assessed as inhibition of HIF-1alpha for 4 hrs under 1%O2 by Western blot analysis. The format is cell-based. The gist of the method: (§1)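 HepG2 cells pretreated with compound for 30 min, then exposed to 1% O₂ for 4 h. HIF-1α and tubulin measured by Western blot and quantified by densitometry.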
Background: Immunoblotting shows a protein as a band on a membrane.

Data set [2] deals with Chorioallantoic membrane. Kind of data set: Antiangiogenic activity in chicken chorioallantoic membrane assessed as inhibition of blood vessel formation (reference value: 23%). The format is functional, cell membranes. Conditions: Gallus gallus, dose or concentration not given here. The gist of the method:
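Fertilized chick eggs held at 37 °C in a humidified incubator; about 2 mL albumin withdrawn on day 3. Compound-loaded Thermanox coverslips placed on the CAM of 4.5-day embryos; retinoic acid served as positive control. Result given as percent positive eggs of eggs tested.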

Data set [3] in a line: Thermodynamic solubility in PBS by HPLC. The format is physicochemical. The following applies: read-out: Therm_solubility.
Data set [4] has as its system HUVEC. The data set can be described thus: Toxicity in HUVEC assessed as reduction in cell viability by trypan blue staining method. The format is cell-based. The following applies: human. The gist of the method: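 HUVECs tested by trypan blue staining, run in parallel with the VEGF-stimulated invasion and tube formation assays at the same concentrations.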
For data set [5], the system named is HepG2. Kind of data set: Cytotoxicity against human HepG2 cells assessed as effect on cell viability at 1 to 20 uM after 72 hrs by MTT assay. The format is cell-based. The following applies: hepg2, 72 h. A general note: Tetrazolium assays rely on reduction of a dye to a coloured formazan, in cell work by metabolically active cells.
For data set [6], the system named is Chorioallantoic membrane. The data set can be described thus: Toxicity in chicken chorioallantoic membrane assessed as induction of rupture of pre-existing vessels. Conditions: in vivo. The format is cell membranes, Gallus gallus.
A short description of data set [7]: Thermodynamic solubility in H2O by HPLC. The data set is classed as physicochemical. The following applies: water; read-out: Therm_solubility.
The subject of data set [8] is U-87MG ATCC. The data set can be described thus: Antitumor activity against human U87MG cells implanted into Balb C mouse assessed as HIF1alpha expression in tumor at 20 mg/kg, ip every other day measured on day 18 by immunohistochemical staining. More on the design: dose 20 mg/kg. The format is functional, organism-based. The essentials: (§2)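 Paraffin tumor sections (4 μm) incubated overnight at 4 °C with anti-CD31, anti-HIF-1α or anti-VEGF antibodies. Then FITC- or Alexa-conjugated secondary antibodies for 45 min at room temperature, with DAPI counterstain.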

For data set [9], the target named is T2, Cytochrome b-c1 complex subunit 7 (Homo sapiens) (UniProt P14927).
T2 sequence (whole entry): T1 sequence (P14927 whole entry)
Kind of data set: Modulation of UQCRB in human HepG2 cells assessed as inhibition of HIF-1alpha accumulation at 1 to 10 uM for 4 hrs under 1%O2 by Western blot analysis. The format is cell-based. The gist of the method:
as §1

The target in data set [10] is T2, Cytochrome b-c1 complex subunit 7 (Homo sapiens). Kind of data set: Binding affinity to UQCRB in human HepG2 cells assessed as inhibition of hypoxia-induced mitochondrial ROS generation under 1%O2 for 10 mins after 30 mins by MitoSOX Red fluorescence assay. The data set is classed as cell-based. The gist of the method:
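HepG2 cells pretreated with compound for 30 min, then held at 1% O₂ for 10 min. Loaded with MitoSOX Red (5 μM) for 10 min, lysed and centrifuged. Fluorescence of protein-normalized supernatant read at ex 510 / em 580 nm. Mean ± SE of three independent experiments.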

Data set [11] concerns U-87MG ATCC. The data set can be described thus: Antitumor activity against human U87MG cells implanted into Balb C mouse assessed as inhibition of tumor growth at 20 mg/kg, ip every other day measured on day 18. The format is functional, organism-based. Details: dose 20 mg/kg. The gist of the method: (§3)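 Female athymic Balb C nu/nu mice, 4 weeks old, implanted subcutaneously in the dorsal flank with 5 × 10⁶ U87MG cells in PBS/Matrigel (1:1). At palpable tumors (50−100 mm³), randomized into two groups (n = 8). Dosed intraperitoneally with vehicle or 20 mg/kg every other day. Tumor volume and body weight followed over 17 days.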

Data set [12] concerns HUVEC. Kind of data set: Antiangiogenic activity in HUVEC assessed as inhibition of VEGF-induced tube formation by optical microscopy. The data set is classed as functional, cell-based. Conditions: Homo sapiens. The essentials: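 Serum-starved HUVECs on Matrigel, VEGF-stimulated with or without compound. Connected cells counted in random fields at 100× and divided by total cells in the same field. Basal tube formation in serum-free medium normalized to 100%. Mean ± SE of three independent experiments.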

For data set [13], the target named is T2, Cytochrome b-c1 complex subunit 7 (Homo sapiens). Kind of data set: Displacement of biotin-labeled terpestacin from UQCRB (unknown origin) by surface plasmon resonance. Conditions: concentration not given here. The essentials: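 Biotin (control) and biotinylated terpestacin immobilized on a streptavidin sensor chip. Competitor (25 μM) incubated with purified UQCRB (25 μM) in pH 7.4 buffer (10 mM HEPES, 150 mM NaCl, 3 mM EDTA). Complexes injected at 30 μL/min; chip regenerated with 50 mM NaOH. Binding taken as resonance on biotinylated terpestacin minus resonance on biotin.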
In general terms: In SPR one partner is held on a chip, and binding of the other changes the refractive index at the surface.

For data set [14], the system named is U-87MG ATCC. Kind of data set: Antitumor activity against human U87MG cells implanted into Balb C mouse assessed as CD31 expression in tumor at 20 mg/kg, ip every other day measured on day 18 by immunohistochemical staining. The data set is classed as functional, organism-based. More on the design: dose 20 mg/kg. The gist of the method:
as §2

Data set [15] relates to HUVEC. The data set can be described thus: Antiangiogenic activity in HUVEC assessed as inhibition of VEGF-induced invasion by Transwell chyamber system. The data set is classed as functional, cell-based. Conditions: Homo sapiens. The gist of the method:
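HUVECs serum-starved, then stimulated with VEGF with or without compound. Invasion measured in Transwell chambers with 8.0 μm pore polycarbonate filter inserts; invaded cells counted by light microscope at 100×. Basal invasiveness of HUVECs in serum-free medium normalized to 100%. Mean ± SE of three independent experiments.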

For data set [16], the system named is U-87MG ATCC. Kind of data set: Antitumor activity against human U87MG cells implanted into Balb C mouse assessed as VEGF expression in tumor at 20 mg/kg, ip every other day measured on day 18 by immunohistochemical staining. The format is functional, organism-based. More on the design: dose 20 mg/kg. The gist of the method: as §2
Data set [17] concerns HepG2. Kind of data set: Inhibition of hypoxia-induced VEGF expression in human HepG2 cells at 1 to 5 uM for 30 mins followed by 1%O2 for 16 hrs by ELISA. The format is functional, cell-based. The gist of the method:
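HepG2 cells pretreated with compound for 30 min, then exposed to 1% O₂ for 16 h. VEGF protein in culture supernatant measured by VEGF-specific ELISA. Mean ± SE of three independent experiments.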

In data set [18] the test system is U-87MG ATCC. Kind of data set: Antitumor activity against human U87MG cells implanted into Balb C mouse assessed as decrease in microvessel density at 20 mg/kg, ip every other day measured on day 18. The data set is classed as functional, organism-based. Details: dose 20 mg/kg.
The subject of data set [19] is Mus musculus. Kind of data set: Toxicity in human U87MG cells implanted into Balb C mouse assessed as body weight loss at 20 mg/kg, ip every other day measured on day 18. The format is organism-based, U-87MG ATCC. More on the design: dose 20 mg/kg, route intraperitoneal. The following applies: in vivo. The gist of the method: as §3
A short description of data set [20]: Antitumor activity against human U87MG cells assessed as inhibition of cell growth after 72 hrs by MTT assay. The data set is classed as functional, cell-based, U-87MG ATCC. Conditions: U-87 MG.

Broadly, the IC50 is the concentration needed to halve the response being measured. As for `O=S(=O)(Nc1ccc(O)c2ccccc12)c1ccc(-c2ccccc2)cc1`, the IC50 in data set [1] is more than 20 µM.

By inhibition is commonly meant the percentage by which the read-out fell short of the control. As for `CC1=C(/C=C/C(C)=C/C=C/C(C)=C/C(=O)O)C(C)(C)CCC1`, in data set [2], the inhibition came to 67%.

On to `O=S(=O)(Nc1ccc(O)cc1)c1cccc2cccnc12`, for which the IC50 in data set [1] was more than 20 µM.

As for `O=S(=O)(Nc1ccc(O)c(Cl)c1)c1ccc(-c2ccccc2)cc1`, the IC50 in [1] is more than 20 µM.

`CC(C)(C)c1ccc(S(=O)(=O)Nc2ccc(O)c3ncccc23)cc1`: the half-inhibitory concentration (IC50) in data set [1] was determined as 20 µM. Besides, the solubility thermodynamic in data set [3] is 12.8 µg/mL (≈ 36 µM).

`CC(C)(C)c1ccc(S(=O)(=O)Nc2ccccc2O)cc1`: the IC50 in [1] stood at 8 µM.

Consider `O=S(=O)(Nc1ccc(O)cc1)c1ccc2ccccc2c1`, for which, in data set [1], the IC50 was more than 20 µM.

With `CCc1ccc(S(=O)(=O)Nc2ccc(O)cc2)cc1`, in data set [1], the IC50 is more than 20 µM.

With `Cc1ccc(S(=O)(=O)Nc2ccc(O)cc2)cc1`, in data set [1], the IC50 was more than 20 µM.

Regarding `CC(C)(C)c1ccc(S(=O)(=O)Nc2cccc(O)c2)cc1`, the IC50 in data set [1] was found to be 8 µM.

As for `O=S(=O)(Nc1ccc(O)cc1)c1ccc(-c2ccccc2)cc1` [listing 1 of 2 here], the Activity entry in data set [4], in [5] and in [6] was “Non-toxic” throughout. Moreover, in data set [1], the IC50 turned out to be 2.5 µM. Also, the solubility thermodynamic in [3] and in [7] was less than 2.06 µg/mL in each case.

`O=S(=O)(Nc1cccc2ccc(O)cc12)c1ccc(-c2ccccc2)cc1`: the IC50 in data set [1] was more than 20 µM.

Regarding `O=S(=O)(Nc1cccc2c(O)cccc12)c1ccc(-c2ccccc2)cc1`, in [1], the IC50 was more than 20 µM.

For the compound `CC(C)(C)c1ccc(S(=O)(=O)Nc2ccc(O)c3ccccc23)cc1`, the IC50 in [1] was more than 20 µM.

On to `O=C(O)c1cc(NS(=O)(=O)c2ccc(-c3ccccc3)cc2)ccc1O`, for which the IC50 in [1] is more than 20 µM.

For the compound `O=S(=O)(Nc1ccc(O)cc1)c1ccc(-c2ccccc2)cc1` [listing 2 of 2 here], the inhibition entry in data set [8], in data set [9], in data set [11], in data set [14], in data set [16] and in data set [17] was “Active” each time. For the same compound, the inhibition entry in data set [18] was “Active”. The inhibition entry in data set [10] is “Dose-dependent effect”; in [12], “Dose-dependent effect”; in data set [13] it was 40%; in data set [2] it was 69%; in data set [15] it was “Dose-dependent effect”.

For the compound `O=S(=O)(Nc1ccc([O-])cc1)c1ccc(-c2ccccc2)cc1.[K+]`, the Activity result in data set [19] is “Non-toxic”. The results for the IC50 in [1] and in data set [20] were 5 µM and 12.5 µM, respectively. In addition, the solubility thermodynamic is 108 µg/mL in data set [3] and more than 500 µg/mL in data set [7].

Regarding `O=S(=O)(Nc1ccc(O)c(F)c1)c1ccc(-c2ccccc2)cc1`, in [1], the IC50 is more than 20 µM.

On to `O=S(=O)(Nc1ccc(O)c2ncccc12)c1ccc(-c2ccccc2)cc1`, for which the IC50 in data set [1] turned out to be 20 µM. For the same compound, the solubility thermodynamic in [3] was 7.26 µg/mL (≈ 19.3 µM).

As to `CC(C)(C)c1ccc(S(=O)(=O)Nc2ccc(O)cc2)cc1`, the inhibition entry in [9] and in data set [17] was “Active” throughout. Also, the Activity result in data set [4], in data set [5] and in data set [6] was “Non-toxic” each time. The inhibition result was “Dose-dependent effect” in data set [10]; “Dose-dependent effect” in data set [12]; 40% in data set [13]; 65% in data set [2]; “Dose-dependent effect” in data set [15]. Also, the IC50 in data set [1] came out at 5 µM. Besides, the solubility thermodynamic in data set [3] turned out to be 26.7 µg/mL (≈ 87.6 µM).
